Results published in ChEMBL document CHEMBL2203191, “Synthesis and biological evaluation of new fluorine substituted derivatives as angiotensin II receptor antagonists with anti-hypertension and anti-tumor effects” (Bioorg Med Chem, 2012).
Active and inactive are the calls of the source. No cut-off for these calls is given here.

How the values were obtained:
Rattus norvegicus [1] = experiment: Antihypertensive activity in SHR rat assessed as mean arterial pressure at 5 to 10 mg/kg, po; type: functional, organism-based; settings: Artery
How it was run: (§1)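 SHR (250-300 g) or renal hypertensive rats (SD rats, 250-350 g, left renal artery fully ligated under sodium pentobarbital 40 mg/kg; SBP above 160 mmHg selected), 10 per group. Dosed orally at 5 or 10 mg/kg as a suspension in 0.5% sodium carboxymethyl cellulose; vehicle-only negative control. Rats under pentobarbital (40 mg/kg ip) with right carotid cannulated to a pressure transducer; MAP recorded continuously for over 10 h and again at 24 h.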

Rattus norvegicus [2] = experiment: Cardiotoxicity in SHR rat assessed as effect on heart rate at 5 mg/kg, po; type: toxicity, organism-based; design: dose 5 mg/kg, route oral; settings: in vivo
How it was run: (§2)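 Heart rate taken in SHR (250-300 g, 10 per group) given 5 or 10 mg/kg orally as a suspension in 0.5% sodium carboxymethyl cellulose, alongside a vehicle control. Monitored under sodium pentobarbital anesthesia (40 mg/kg ip) through a carotid arterial catheter and pressure transducer, continuously for over 10 h and again at 24 h.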

Rattus norvegicus [3] = experiment: Cardiotoxicity in SHR rat assessed as effect on heart rate at 10 mg/kg, po; type: toxicity, organism-based; design: dose 10 mg/kg, route oral; settings: in vivo; how it was run: as §2
Rattus norvegicus [4] = species: Rattus norvegicus; experiment: (§3) Displacement of [125I]Angiotensin-2 from angiotensin AT1 receptor in Sprague-Dawley rat VSMC after 60 mins by gamma counting
How it was run: (§4)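 VSMCs from SD rat thoracic aorta, grown as explants in DMEM with 15% FBS; passages 3–7 used. Cells incubated with 0.1 nM [125I]Ang II and compound (1 × 10^-6 to 1 × 10^-12 M final) for 60 min at 37 °C. Nonspecific binding set with 1 µM Ang II. After PBS washes, cells lysed in 0.1 M NaOH and counted by gamma counter. IC50 obtained by regression of displacement curves; Ki = IC50/(1+[L]/Kd).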

[5] = as §3; how it was run: as §4
LNCaP [6] = experiment: Antiproliferative activity against human LNCAP cells assessed as reduction in Ang-2-induced increase in cell viability at 10 uM after 24 to 96 hrs by MTT assay; type: functional, cell-based
How it was run: (§5)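 LNCaP cells (1 × 10^5 per well) grown overnight at 37 °C, 5% CO2, then exposed to compound at 10 µM, with or without Ang II (1 × 10^-7 M). Control got medium with 0.05% v/v DMSO. MTT (5 mg/mL stock) added after 24, 48, 72 or 96 h and incubated 4 h at 37 °C; formazan dissolved in DMSO and read at 570 nm.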

LNCaP [7] = experiment: Antitumor activity against human LNCAP cells xenografted in athymic nude mouse assessed as relative tumor volume at 10 mg/kg/day dosed on day 8 measured at 4 weeks post implantation by caliper measurement (reference value: 28.34 +/-2.05); type: functional
Rattus norvegicus [8] = experiment: Antihypertensive activity in SHR rat assessed as decrease in mean arterial pressure at 10 mg/kg, po after 24 hrs; type: functional, organism-based; design: dose 10 mg/kg; settings: Artery; how it was run: as §1
LNCaP [9] = experiment: Cytotoxicity against human LNCAP cells assessed as cell viability at 10 uM after 24 to 96 hrs by MTT assay; type: cell-based; how it was run: as §5
Rattus norvegicus [10] = experiment: Antihypertensive activity in Sprague-Dawley rat renal hypertensive model assessed as decrease in mean arterial pressure at 5 mg/kg, po; type: functional, organism-based; design: dose 5 mg/kg; settings: Artery; how it was run: as §1
Rattus norvegicus [11] = experiment: Antihypertensive activity in SHR rat assessed as decrease in mean arterial pressure at 5 to 10 mg/kg, po after 3 to 5 hrs; type: functional, organism-based; settings: Artery; how it was run: as §1
Rattus norvegicus [12] = experiment: Antihypertensive activity in SHR rat assessed as decrease in mean arterial pressure at 5 mg/kg, po; type: functional, Artery; how it was run: as §1
LNCaP [13] = experiment: Antitumor activity against human LNCAP cells xenografted in athymic nude mouse assessed as relative tumor volume at 5 mg/kg/day dosed on day 8 measured at 4 weeks post implantation by caliper measurement (reference value: 28.34 +/-2.05); type: functional
Rattus norvegicus [14] = experiment: Antihypertensive activity in SHR rat assessed as decrease in mean arterial pressure at 10 mg/kg, po; type: functional, Artery; how it was run: as §1
Rattus norvegicus [15] = experiment: Antihypertensive activity in Sprague-Dawley rat renal hypertensive model assessed as decrease in mean arterial pressure at 10 mg/kg, po; type: functional, organism-based; design: dose 10 mg/kg; settings: Artery; how it was run: as §1
Rattus norvegicus [16] = experiment: Antihypertensive activity in SHR rat assessed as decrease in mean arterial pressure at 10 mg/kg, po measured for 9 hrs after dosing; type: functional, organism-based; design: dose 10 mg/kg; settings: Artery; how it was run: as §1
Rattus norvegicus [17] = experiment: Antihypertensive activity in SHR rat assessed as decrease in mean arterial pressure at 10 mg/kg, po measured for 7 hrs after dosing; type: functional, organism-based; design: dose 10 mg/kg; settings: Artery; how it was run: as §1
Rattus norvegicus [18] = experiment: Antihypertensive activity in SHR rat assessed as decrease in mean arterial pressure at 5 to 10 mg/kg, po measured for 8 hrs after dosing; type: functional, organism-based; settings: Artery; how it was run: as §1
Rattus norvegicus [19] = experiment: Antihypertensive activity in SHR rat assessed as decrease in mean arterial pressure at 5 mg/kg, po after 3 hrs; type: functional, Artery; how it was run: as §1
Rattus norvegicus [20] = experiment: Antihypertensive activity in SHR rat assessed as decrease in mean arterial pressure at 10 mg/kg, po after 3 hrs; type: functional, Artery; how it was run: as §1

| Structure (SMILES) | Activity (Rattus norvegicus [1]) | Activity (Rattus norvegicus [2]) | Activity (Rattus norvegicus [3]) | inhibition (Rattus norvegicus [4]) | IC50 [5] | Ki [5] | Activity (Rattus norvegicus [14]) | Activity (Rattus norvegicus [15]) | also measured |
| --- | --- | --- | --- | --- | --- | --- | --- | --- | --- |
| CCCCc1nc(Cl)c(C(=O)O)n1Cc1ccc(-c2ccc(F)cc2C(=O)O)cc1 | inactive | Non-toxic | Non-toxic | Dose-dependent effect | 26.1 nM | 17.6 nM | – | – | – |
| CCCCC1=NC2(CCCC2)C(=O)N1Cc1ccc(-c2ccccc2-c2nnn[nH]2)cc1 [IRBESARTAN] | – | – | – | Dose-dependent effect | 3.11 nM | 2.75 nM | – | – | – |
| CCCC(=O)N(Cc1ccc(-c2ccc(F)cc2C(=O)O)cc1)[C@H](C(=O)O)C(C)C | – | Non-toxic | Non-toxic | Dose-dependent effect | 0.584 nM | 0.42 nM | 42 mmHg | Active | Activity (LNCaP [6]): Active; Ratio (LNCaP [7]): 12.39; Activity (Rattus norvegicus [8]): Active; Activity (LNCaP [9]): Non-toxic; Activity (Rattus norvegicus [10]): Active; Activity (Rattus norvegicus [11]): Active; Activity (Rattus norvegicus [12]): 27 mmHg; Ratio (LNCaP [13]): 17.44 |
| CCCCC(=O)N(Cc1ccc(-c2ccccc2-c2nnn[nH]2)cc1)[C@H](C(=O)O)C(C)C [VALSARTAN] | – | – | Non-toxic | Dose-dependent effect | 2.64 nM | 2.08 nM | 28 mmHg | Active | Activity (Rattus norvegicus [16]): Active |
| CCCCC1=NC2(CCCC2)C(=O)N1Cc1ccc(-c2ccc(F)cc2C(=O)O)cc1 | inactive | Non-toxic | Non-toxic | Dose-dependent effect | 9.98 nM | 6.75 nM | – | – | – |
| CCCCc1nc(Cl)c(CO)n1Cc1ccc(-c2ccccc2-c2nn[nH]n2)cc1 [LOSARTAN] | – | – | Non-toxic | – | – | – | – | – | Activity (LNCaP [9]): Non-toxic |
| CCCCc1nc(Cl)c(CO)n1Cc1ccc(-c2ccccc2-c2nnn[nH]2)cc1 [LOSARTAN] | – | – | – | Dose-dependent effect | 1.64 nM | 1.41 nM | 27 mmHg | Active | Activity (LNCaP [6]): Active; Ratio (LNCaP [7]): 15.75; Ratio (LNCaP [13]): 21.44; Activity (Rattus norvegicus [17]): Active |
| CCCCc1nc(Cl)c(CO)n1Cc1ccc(-c2ccc(F)cc2C(=O)O)cc1 | – | Non-toxic | Non-toxic | Dose-dependent effect | 4.11 nM | 3.78 nM | 25 mmHg | Active | Activity (Rattus norvegicus [18]): Active; Activity (Rattus norvegicus [12]): 18 mmHg |
| CCCCc1nc(Cl)c(C(=O)O)n1Cc1ccc(-c2cc(F)ccc2C(=O)O)cc1 | – | Non-toxic | Non-toxic | Dose-dependent effect | 13.6 nM | 9.17 nM | – | Active | Activity (Rattus norvegicus [19]): 23 mmHg; Activity (Rattus norvegicus [18]): Active; Activity (Rattus norvegicus [20]): 32 mmHg |
| CCCCc1nc(Cl)c(C(=O)O)n1Cc1ccc(-c2cc(F)c(F)cc2C(=O)O)cc1 | inactive | Non-toxic | Non-toxic | Dose-dependent effect | 13.5 nM | 9.11 nM | – | – | – |
